Screening data as filed in PubChem BioAssay.
NR2E3 ag-1 = human photoreceptor-specific nuclear receptor agonism. Q9Y5X4. CHO-S Gal4-NCOR/VP16-NR2E3 two-hybrid, luciferase. inhibition of corepressor binding, % at 3.98 µM. hit rate 0.35% among 360,000. AID 602229;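 active = inhibition above the mean of all tested compounds plus 3 SD, cut at about 70% in these data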;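 also: 0% = DMSO with NR2E3 transfected cells and 100% = cells lacking NR2E3 construct; higher means lower luciferase signal from less NR2E3 corepressor binding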
PG9 Ab binder = PG9 antibody binding by small molecule | inhibition, % at 6.7 µM | AID 624416 | hit rate 0.43% among 360,000 | TR-FRET gp120-PG9 antibody binding; in the data active = inhibition above about 8.5%
NR1D1 modulator = Rev-erb alpha (human) modulation | Rev-erbα–FITC-DNA binding, fluorescence polarization, 90 min | activity, % at 10 µM | hit rate 0.79% among 370,000 | AID 1259318;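 active = activity above about 14%, limit read from the data; passing the limit was not always enough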;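 also: 0% = DMSO wells with 35 nM protein and 100% = DMSO wells with 750 nM protein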
VLA-4 inh = inhibition in a human VLA-4 binding assay; AID 2557; VLA-4 expressing cells, ligand binding flow cytometry; inhibition, % (about 7 µM as worked out from the volumes in the protocol); hit rate 0.2% among 330,000; P13612; in the data active = inhibition above about 50%
Target sequence (P13612 whole entry, looked up): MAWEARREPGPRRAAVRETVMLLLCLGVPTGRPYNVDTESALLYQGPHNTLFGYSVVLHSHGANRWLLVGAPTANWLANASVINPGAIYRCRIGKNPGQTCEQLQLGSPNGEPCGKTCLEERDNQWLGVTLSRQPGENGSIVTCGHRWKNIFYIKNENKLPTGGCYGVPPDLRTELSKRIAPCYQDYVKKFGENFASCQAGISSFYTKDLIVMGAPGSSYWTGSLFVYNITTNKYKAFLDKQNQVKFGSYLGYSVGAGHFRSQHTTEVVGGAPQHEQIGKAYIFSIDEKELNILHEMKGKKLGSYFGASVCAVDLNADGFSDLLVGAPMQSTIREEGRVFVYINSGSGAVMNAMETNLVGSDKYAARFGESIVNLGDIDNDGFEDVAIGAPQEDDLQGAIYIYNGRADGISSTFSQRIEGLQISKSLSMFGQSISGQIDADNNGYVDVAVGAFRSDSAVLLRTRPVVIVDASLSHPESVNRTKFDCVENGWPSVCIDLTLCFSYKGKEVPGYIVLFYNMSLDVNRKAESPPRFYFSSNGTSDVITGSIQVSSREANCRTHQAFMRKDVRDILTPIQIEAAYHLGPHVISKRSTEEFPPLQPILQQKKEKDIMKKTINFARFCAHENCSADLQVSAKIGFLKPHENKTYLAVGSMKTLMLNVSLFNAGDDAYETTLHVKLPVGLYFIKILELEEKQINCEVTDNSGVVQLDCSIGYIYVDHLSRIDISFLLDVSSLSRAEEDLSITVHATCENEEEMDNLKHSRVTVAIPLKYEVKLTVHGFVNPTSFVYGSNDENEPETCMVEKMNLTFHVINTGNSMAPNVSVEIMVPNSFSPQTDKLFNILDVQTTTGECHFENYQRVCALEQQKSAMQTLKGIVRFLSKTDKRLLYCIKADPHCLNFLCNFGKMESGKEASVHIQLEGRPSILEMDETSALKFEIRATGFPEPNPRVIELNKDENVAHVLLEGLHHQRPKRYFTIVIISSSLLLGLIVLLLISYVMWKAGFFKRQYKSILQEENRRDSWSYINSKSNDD
NR2E3 ag-2 = activates human photoreceptor nuclear receptor NR2E3; GST-NR2E3/biotin-RetCOR TR-FRET, 1536-well; inhibition of corepressor binding, % at 4.78 µM; Q9Y5X4; hit rate 0.12% among 320,000; AID 2300;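 active = percent inhibition above the cutoff of mean plus 3 SD of all tested compounds, set per screening campaign, cut at about 20% in these data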;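 also: 0% = DMSO wells and 100% = biotin wells as full block of FRET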
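Test system: GST-NR2E3 and biotin-RetCOR proteins | Quantity: 1.35 nM GST-tagged NR2E3 final | Medium: Tris pH 7.5 | Also added: 7 nM biotin-RetCOR | Dosing: Compound at 4.8 µM, single dose | Timing: 5 h at 4 °C | Detection: Time-resolved FRET | Read-out basis: Percent inhibition | Benchmarks: Biotin wells as high control, 0.6% DMSO wells as low control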
Rev-erbA confirm = confirmation of modulators of human Rev-erb alpha DNA binding. Rev-erb alpha FITC-DNA binding, fluorescence polarization, 90 min. hit rate 61% among 3,000. shares compounds with NR1D1 modulator. activation, % at 25 µM. AID 1259319;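 active = activation at or above a set limit, or at least 3 SD above the negative control mean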;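 also: 0% = 35 nM protein with DMSO and 100% = 750 nM protein high control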
RORg DNA counter = counter-screen for Rev-erb alpha modulators: RORgamma DNA binding; purified RORgamma protein-FITC-DNA binding, fluorescence polarization; hit rate 8% among 910; IC50, µM; shares compounds with NR1D1 modulator; AID 1259320;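 active = Compounds whose fitted half-maximal concentration for disrupting protein-DNA binding is below 10 micromolar; the record names Rev-erb in its text, so the target is in doubt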
Starred values were filed as active, the others as inactive; i = inactive; nt = not tested or not shown. Rows were chosen to be rich in hits. Some 1.6% of all compounds tested hit in one or more screens of this group.

SMILES	NR2E3 ag-1	PG9 Ab binder	NR1D1 modulator	VLA-4 inh	NR2E3 ag-2	Rev-erbA confirm	others
COCC(=O)N1[C@H](CO)[C@@H](c2ccc(-c3cccnc3)cc2)[C@H]1CN(C)S(=O)(=O)c1ccccc1[N+](=O)[O-]	nt	nt	0	nt	nt	nt
COc1ccc(-c2c(C#Cc3ccsc3)c3cc(-c4ccc5c(c4)OCCO5)ccc3n2C)cc1	1	2	54*	30	nt	77*	RORg DNA counter=3.4*
COc1ccc(NC(=O)c2cc(-c3ccc4c(c3)OCO4)on2)cc1	-41	-2	33*	5	-4	1
O=c1[nH]c(=O)c2[nH]c(=O)[nH]c2[nH]1	nt	nt	4	nt	nt	nt
CCOCC(=O)Nc1c(C(=O)Nc2ccccc2OC)oc2ccccc12	4	1	47*	3	-2	39*
CCCCCCCCN1C(=O)[C@H](CC(=O)NCc2ccc(OC)c(OC)c2)C[C@@]2(C(=O)OC)CC(C)(C)CC=C12	nt	0	-4	nt	nt	nt
COc1ccc(C(=O)CN2C(=O)NC3(CCCc4ccccc43)C2=O)c(OC)c1 (stereo not drawn)	12	2	23*	7	0	10
O=C(NCc1cccs1)C1CCN(S(=O)(=O)c2cccc([N+](=O)[O-])c2)CC1	-5	-3	-4	-1	-3	nt
COc1ccc(NC(=O)CN(C)C(=O)c2cccc(S(=O)(=O)N3CCN(Cc4ccccc4)CC3)c2)cc1	25	nt	nt	-8	5	nt
CC(C)(C)N1Cc2nnn(CC3CCCCC3)c2-c2ccccc2S1(=O)=O	nt	nt	-3	nt	nt	nt
CC(=O)NC(Cc1cccc(C)c1)C(=O)NC1CCN(c2ncccc2[N+](=O)[O-])CC1 (stereo not drawn)	4	-1	-3	-6	3	nt
COc1ccc(CNC(=O)c2ccc(N3CCC4(CC3)CC(c3ccc(Cl)cc3)=NO4)c(NC(=O)c3ccccc3)c2)cc1	-11	-1	3	-8	-4	nt
CCCCCN(C(=O)CCC(=O)OCC(=O)c1ccc(F)c(F)c1)c1c(N)n(CCCC)c(=O)[nH]c1=O	2	-2	-3	2	1	nt
O=C(Nc1nccs1)C1(C(=O)C2CC2)CC(c2ccccn2)=NO1 (stereo not drawn)	nt	nt	7	nt	nt	nt
C/C=N/NC(=O)c1cc(Br)ccc1O	-4	-1	-8	-5	-1	nt
COc1cc(OC)cc(-c2c(C#Cc3ccsc3)c3cc(-c4ccc5c(c4)OCO5)ccc3n2C)c1	-26	-6	26*	-3	nt	26*
Cc1ccc(C2=NS(=O)(=O)N(C)C(C(=O)Nc3cc(C)n(CC(=O)N4CCCCC4)n3)=C2)cc1	4	0	-3	25	1	nt
Cc1ccc2cc(CCNC(=O)C(=O)c3c[nH]c4ccccc34)c(=O)[nH]c2c1	-20	-1	40*	8	2	19*
CCOC(=O)c1sc(=NC(=O)c2ccc(C)c(C)c2)n(C)c1C	-74	-1	8	0	3	nt
COc1ccc(CC(=O)Nc2ccc(-c3noc(-c4ccccc4OC)n3)cc2)cc1	-80	7	36*	-1	-2	55*	RORg DNA counter=i
COc1ccc(-c2nnc(NC(=O)Cc3ccccc3)s2)c(OC)c1	-2	5	41*	9	5	19*
CCOc1ccc2nc(SCC#N)c(C#N)cc2c1	-27	-6	39*	0	1	24*
COc1ccc2cc(C(=O)COC(=O)COc3ccc4c(C)cc(=O)oc4c3)ccc2c1	3	1	85*	22	3	52*	RORg DNA counter=>40
CSCCCNC(=O)c1oc(=O)c2ccccc2c1-c1ccc(C)cc1	nt	nt	0	nt	nt	nt
CC(NC(=O)c1ccc(-c2cc(C(F)(F)F)ccc2Cl)o1)c1ccccc1 (stereo not drawn)	3	4	30*	16	3	45*	RORg DNA counter=0.78*
SMILES	NR2E3 ag-1	PG9 Ab binder	NR1D1 modulator	VLA-4 inh	NR2E3 ag-2	Rev-erbA confirm	others
Fc1cccc(CNC2CCC23CCC(c2ccccc2)CC3)c1 (stereo not drawn)	nt	nt	12	nt	nt	nt
CSc1cc(-c2ccc(Cl)cc2)n(Cc2ccccc2)c(=O)c1C#N	-6	-4	32*	0	6	14
COc1ccc(/C=C2/SC(=O)N(CCC(=O)Nc3ccccc3)C2=O)cc1OC	-5	-37	24*	6	0	31*	RORg DNA counter=>40
CCCCn1c(SCC(=O)Nc2cc(C)on2)nc2ccsc2c1=O	8	-3	45*	1	1	27*
COc1ccc(S(=O)(=O)N2CCCCCC2)cc1C(=O)Nc1ccc(C)cn1	-12	0	101*	12	5	30*	RORg DNA counter=0.79*
COC1OC(CO)C(N(C)C(C)=O)C1O (stereo not drawn)	-10	-1	9	nt	nt	nt
CC(C)CN1C(=O)C[C@@]2(C(=O)N(C)c3ccc(NC(=O)C(F)(F)F)cc32)C1c1ccccc1 (stereo partly drawn)	nt	nt	5	nt	nt	nt
Cc1ccc2nc(-c3ccncc3)c(Nc3ccccc3)n2c1	-16	1	1	5	-4	nt
COC(=O)Cn1c(C)c(/C=C/c2cc[n+](C)cc2)c2ccccc21	-15	-10	154*	-126	nt	114*	RORg DNA counter=>40
CN(C)c1ccc(C=NN2C(=O)CSC2=S)c(Cl)c1	3	-2	22*	nt	nt	-3
COC(=O)[C@@]12C[C@@H](CC(=O)NCCCN3CCCC3=O)C(=O)N(CCc3ccc(OC)c(OC)c3)C1=CCC(C)(C)C2	nt	0	-4	nt	nt	nt
O=C(O)CN1C(=O)/C(=C\c2cn(CC(=O)N3CCOCC3)c3ccccc23)SC1=S	15	-17	39*	8	-10	39*	RORg DNA counter=>40
Clc1ccccc1-c1nn2c(-c3cc(-c4ccccc4)n[nH]3)nnc2s1	nt	nt	30*	nt	nt	44*	RORg DNA counter=>40
COc1nccc(C(F)(F)F)c1C(=O)Nc1ccc(Cl)cc1	-1	1	-6	-4	-2	nt
COc1ccc(-c2cc(-c3cccs3)c(C#N)c(SCC(=O)NCc3ccccc3)n2)cc1	-19	1	52*	6	1	26*
CCOc1ccc(-n2cc(C(=O)Nc3cccc(C)n3)c3cc(OC)c(OC)cc3c2=O)cc1	3	1	35*	-8	0	12
CCc1noc2cc(-c3ccccc3)n(C)c(=O)c12	nt	-1	-3	nt	nt	nt
CCOC(=O)/C(C#N)=C/Nc1cc(C(=O)OCC)cc2c(OC)c(OC)ccc12	-4	1	31*	nt	nt	-2
Cc1cc(C)c(C#N)c(N)n1	22	0	-4	8	2	nt
CC1(C)CC(=O)N(c2cccc(C(F)(F)F)c2)C(=O)C1	2	0	-7	-1	2	nt
CC(=O)c1sc(NC(=O)COc2ccc(Cl)cc2Cl)nc1C	-24	0	31*	24	4	1
